Laboratory results reported in ChEMBL document CHEMBL1149892, “Structure-antifungal activity relationship of His-Phe-Arg-Trp-Gly-Lys-Pro-Val-NH2 and analogues” (2008).

Tests used:
Format in all cases: functional
Candida tropicalis [1] = test: Antifungal activity against Candida tropicalis C 131 at 200 uM after 24 hrs relative to amphotericin B
Method in brief: (§1)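 Broth microdilution in RPMI-1640. Peptides come from DMSO stocks, final DMSO ≤2%, at final 200 and 100 μM. Inoculum is 1–5 × 10^3 CFU/mL from strains grown 24 h at 35 °C on Sabouraud-chloramphenicol agar. […] Growth control carries matched DMSO; amphotericin B defines 100% inhibition. Run in duplicate.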

Candida albicans [2] = test: Antifungal activity against Candida albicans 10231 at 200 uM after 24 hrs relative to amphotericin B; method in brief: as §1
Cryptococcus neoformans [3] = test: Antifungal activity against Cryptococcus neoformans ATCC 32264 at 200 uM after 48 hrs relative to amphotericin B; conditions: ATCC 32264, 48 h
Method in brief: (§2)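 Microplate assay in RPMI-1640 with DMSO-dissolved peptide, final DMSO ≤2%. Inoculum is 1–5 × 10^3 CFU/mL from slants grown 24 h at 35 °C. Plates are held 48 h at 35 °C in a moist, dark chamber and read at OD405. Inhibition is taken against a DMSO-matched growth control after sterility-well subtraction; amphotericin B is set as 100%. Duplicate determinations.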

Cryptococcus neoformans [4] = test: Antifungal activity against Cryptococcus neoformans ATCC 32264 at 3.25 uM after 48 hrs relative to amphotericin B; conditions: ATCC 32264, 48 h; method in brief: as §2
Cryptococcus neoformans [5] = test: Antifungal activity against Cryptococcus neoformans ATCC 32264 at 12.5 uM after 48 hrs relative to amphotericin B; conditions: ATCC 32264, 48 h; method in brief: as §2
Cryptococcus neoformans [6] = test: Antifungal activity against Cryptococcus neoformans ATCC 32264 at 0.40 uM after 48 hrs relative to amphotericin B; conditions: ATCC 32264, 48 h; method in brief: as §2
Cryptococcus neoformans [7] = test: Antifungal activity against Cryptococcus neoformans ATCC 32264 at 50 uM after 48 hrs relative to amphotericin B; conditions: ATCC 32264, 48 h; method in brief: as §2
Cryptococcus neoformans [8] = test: Antifungal activity against Cryptococcus neoformans ATCC 32264 at 6.25 uM after 48 hrs relative to amphotericin B; conditions: ATCC 32264, 48 h; method in brief: as §2
Candida albicans [9] = test: Antifungal activity against Candida albicans 10231 at 100 uM after 24hrs relative to amphotericin B; method in brief: as §1
Cryptococcus neoformans [10] = test: Antifungal activity against Cryptococcus neoformans ATCC 32264 at 25 uM after 48 hrs relative to amphotericin B; conditions: ATCC 32264, 48 h; method in brief: as §2
Cryptococcus neoformans [11] = test: Antifungal activity against Cryptococcus neoformans ATCC 32264 at 0.81uM after 48 hrs relative to amphotericin B; conditions: ATCC 32264, 48 h; method in brief: as §2
Candida tropicalis [12] = test: Antifungal activity against Candida tropicalis C 131 at 100 uM after 24 hrs relative to amphotericin B; method in brief: as §1
Cryptococcus neoformans [13] = test: Antifungal activity against Cryptococcus neoformans ATCC 32264 at 1.62 uM after 48 hrs relative to amphotericin B; conditions: ATCC 32264, 48 h; method in brief: as §2
Cryptococcus neoformans [14] = test: Antifungal activity against Cryptococcus neoformans ATCC 32264 at 100 uM after 48 hrs relative to amphotericin B; conditions: ATCC 32264, 48 h; method in brief: as §2

H-HYKWGKFV-NH2
inhibition at 200 µM (Candida tropicalis [1]): 1%
inhibition at 200 µM (Candida albicans [2]): 0%
inhibition at 200 µM (Cryptococcus neoformans [3]): 41%
inhibition at 3.25 µM (Cryptococcus neoformans [4]): 0%
inhibition at 12.5 µM (Cryptococcus neoformans [5]): 34%
inhibition at 0.4 µM (Cryptococcus neoformans [6]): 0%
inhibition at 50 µM (Cryptococcus neoformans [7]): 43%
inhibition at 6.25 µM (Cryptococcus neoformans [8]): 0%
inhibition at 100 µM (Candida albicans [9]): 0%
inhibition at 25 µM (Cryptococcus neoformans [10]): 38%
inhibition at 0.81 µM (Cryptococcus neoformans [11]): 0%
inhibition at 100 µM (Candida tropicalis [12]): 0%
inhibition at 1.62 µM (Cryptococcus neoformans [13]): 0%
inhibition at 100 µM (Cryptococcus neoformans [14]): 25%

H-HYRWGKFV-NH2
inhibition at 200 µM (Candida tropicalis [1]): 1%
inhibition at 200 µM (Candida albicans [2]): 10%
inhibition at 200 µM (Cryptococcus neoformans [3]): 35%
inhibition at 3.25 µM (Cryptococcus neoformans [4]): 16%
inhibition at 12.5 µM (Cryptococcus neoformans [5]): 21%
inhibition at 0.4 µM (Cryptococcus neoformans [6]): 0%
inhibition at 50 µM (Cryptococcus neoformans [7]): 37%
inhibition at 6.25 µM (Cryptococcus neoformans [8]): 16%
inhibition at 100 µM (Candida albicans [9]): 0%
inhibition at 25 µM (Cryptococcus neoformans [10]): 24%
inhibition at 0.81 µM (Cryptococcus neoformans [11]): 0%
inhibition at 100 µM (Candida tropicalis [12]): 0%
inhibition at 1.62 µM (Cryptococcus neoformans [13]): 5%
inhibition at 100 µM (Cryptococcus neoformans [14]): 21%

H-HYKWGKYV-NH2
inhibition at 200 µM (Candida tropicalis [1]): 3%
inhibition at 200 µM (Candida albicans [2]): 0%
inhibition at 200 µM (Cryptococcus neoformans [3]): 63%
inhibition at 12.5 µM (Cryptococcus neoformans [5]): 19%
inhibition at 50 µM (Cryptococcus neoformans [7]): 39%
inhibition at 6.25 µM (Cryptococcus neoformans [8]): 10%
inhibition at 100 µM (Candida albicans [9]): 0%
inhibition at 25 µM (Cryptococcus neoformans [10]): 22%
inhibition at 100 µM (Candida tropicalis [12]): 0%
inhibition at 100 µM (Cryptococcus neoformans [14]): 42%

H-HFRWGKFV-NH2
inhibition at 200 µM (Candida tropicalis [1]): 19%
inhibition at 200 µM (Candida albicans [2]): 61%
inhibition at 200 µM (Cryptococcus neoformans [3]): 77%
inhibition at 3.25 µM (Cryptococcus neoformans [4]): 0%
inhibition at 12.5 µM (Cryptococcus neoformans [5]): 0%
inhibition at 0.4 µM (Cryptococcus neoformans [6]): 0%
inhibition at 50 µM (Cryptococcus neoformans [7]): 15%
inhibition at 6.25 µM (Cryptococcus neoformans [8]): 0%
inhibition at 100 µM (Candida albicans [9]): 5%
inhibition at 25 µM (Cryptococcus neoformans [10]): 2%
inhibition at 0.81 µM (Cryptococcus neoformans [11]): 0%
inhibition at 100 µM (Candida tropicalis [12]): 9%
inhibition at 1.62 µM (Cryptococcus neoformans [13]): 0%
inhibition at 100 µM (Cryptococcus neoformans [14]): 15%

H-HFRWGKPV-NH2
inhibition at 200 µM (Candida tropicalis [1]): 0%
inhibition at 200 µM (Candida albicans [2]): 0%
inhibition at 200 µM (Cryptococcus neoformans [3]): 24%
inhibition at 3.25 µM (Cryptococcus neoformans [4]): 0%
inhibition at 12.5 µM (Cryptococcus neoformans [5]): 0%
inhibition at 0.4 µM (Cryptococcus neoformans [6]): 0%
inhibition at 50 µM (Cryptococcus neoformans [7]): 0%
inhibition at 6.25 µM (Cryptococcus neoformans [8]): 0%
inhibition at 100 µM (Candida albicans [9]): 0%
inhibition at 25 µM (Cryptococcus neoformans [10]): 0%
inhibition at 0.81 µM (Cryptococcus neoformans [11]): 0%
inhibition at 100 µM (Candida tropicalis [12]): 0%
inhibition at 1.62 µM (Cryptococcus neoformans [13]): 0%
inhibition at 100 µM (Cryptococcus neoformans [14]): 9%

H-HFKWGKYV-NH2
inhibition at 200 µM (Candida tropicalis [1]): 0%
inhibition at 200 µM (Candida albicans [2]): 15%
inhibition at 200 µM (Cryptococcus neoformans [3]): 83%
inhibition at 3.25 µM (Cryptococcus neoformans [4]): 36%
inhibition at 12.5 µM (Cryptococcus neoformans [5]): 40%
inhibition at 0.4 µM (Cryptococcus neoformans [6]): 26%
inhibition at 50 µM (Cryptococcus neoformans [7]): 50%
inhibition at 6.25 µM (Cryptococcus neoformans [8]): 31%
inhibition at 100 µM (Candida albicans [9]): 0%
inhibition at 25 µM (Cryptococcus neoformans [10]): 49%
inhibition at 0.81 µM (Cryptococcus neoformans [11]): 31%
inhibition at 100 µM (Candida tropicalis [12]): 0%
inhibition at 1.62 µM (Cryptococcus neoformans [13]): 33%
inhibition at 100 µM (Cryptococcus neoformans [14]): 50%

H-HFRWGKYV-NH2
inhibition at 200 µM (Candida tropicalis [1]): 21%
inhibition at 200 µM (Candida albicans [2]): 43%
inhibition at 200 µM (Cryptococcus neoformans [3]): 99%
inhibition at 3.25 µM (Cryptococcus neoformans [4]): 10%
inhibition at 12.5 µM (Cryptococcus neoformans [5]): 28%
inhibition at 0.4 µM (Cryptococcus neoformans [6]): 0%
inhibition at 50 µM (Cryptococcus neoformans [7]): 56%
inhibition at 6.25 µM (Cryptococcus neoformans [8]): 24%
inhibition at 100 µM (Candida albicans [9]): 0%
inhibition at 25 µM (Cryptococcus neoformans [10]): 41%
inhibition at 0.81 µM (Cryptococcus neoformans [11]): 0%
inhibition at 100 µM (Candida tropicalis [12]): 0%
inhibition at 1.62 µM (Cryptococcus neoformans [13]): 6%
inhibition at 100 µM (Cryptococcus neoformans [14]): 58%

H-HYKWGRFV-NH2
inhibition at 200 µM (Candida tropicalis [1]): 23%
inhibition at 200 µM (Candida albicans [2]): 11%
inhibition at 200 µM (Cryptococcus neoformans [3]): 89%
inhibition at 3.25 µM (Cryptococcus neoformans [4]): 17%
inhibition at 0.4 µM (Cryptococcus neoformans [6]): 0%
inhibition at 6.25 µM (Cryptococcus neoformans [8]): 19%
inhibition at 100 µM (Candida albicans [9]): 0%
inhibition at 0.81 µM (Cryptococcus neoformans [11]): 2%
inhibition at 100 µM (Candida tropicalis [12]): 0%
inhibition at 1.62 µM (Cryptococcus neoformans [13]): 21%
inhibition at 100 µM (Cryptococcus neoformans [14]): 47%

H-HFKWGKFV-NH2
inhibition at 200 µM (Candida tropicalis [1]): 22%
inhibition at 200 µM (Candida albicans [2]): 72%
inhibition at 200 µM (Cryptococcus neoformans [3]): 97%
inhibition at 3.25 µM (Cryptococcus neoformans [4]): 0%
inhibition at 12.5 µM (Cryptococcus neoformans [5]): 0%
inhibition at 0.4 µM (Cryptococcus neoformans [6]): 0%
inhibition at 6.25 µM (Cryptococcus neoformans [8]): 0%
inhibition at 100 µM (Candida albicans [9]): 0%
inhibition at 25 µM (Cryptococcus neoformans [10]): 0%
inhibition at 0.81 µM (Cryptococcus neoformans [11]): 0%
inhibition at 100 µM (Candida tropicalis [12]): 0%
inhibition at 1.62 µM (Cryptococcus neoformans [13]): 0%
inhibition at 100 µM (Cryptococcus neoformans [14]): 38%

H-HFRWGRFV-NH2
inhibition at 200 µM (Candida tropicalis [1]): 64%
inhibition at 200 µM (Candida albicans [2]): 80%
inhibition at 200 µM (Cryptococcus neoformans [3]): 94%
inhibition at 3.25 µM (Cryptococcus neoformans [4]): 12%
inhibition at 12.5 µM (Cryptococcus neoformans [5]): 26%
inhibition at 0.4 µM (Cryptococcus neoformans [6]): 7%
inhibition at 50 µM (Cryptococcus neoformans [7]): 67%
inhibition at 6.25 µM (Cryptococcus neoformans [8]): 18%
inhibition at 100 µM (Candida albicans [9]): 1%
inhibition at 25 µM (Cryptococcus neoformans [10]): 26%
inhibition at 0.81 µM (Cryptococcus neoformans [11]): 10%
inhibition at 100 µM (Candida tropicalis [12]): 1%
inhibition at 1.62 µM (Cryptococcus neoformans [13]): 11%
inhibition at 100 µM (Cryptococcus neoformans [14]): 72%
